In paper PMC11600170 (JACS Au, 2024):

How the values were obtained:
MOLM13 cells [1] = assay: RNA-seq with differential expression, KEGG enrichment and GSEA in MOLM13 cells; format: cell-based, human; details: 200 nM, 24 h, fold change ≥2 and adjusted p-value ≤0.05
MOLM13 cells [2] = assay: Cell viability / antiproliferation assay in MOLM13 cells; format: cell-based, human; details: 72-h viability, CRBN WT and CRBN-null HEK293T and MOLM13 cells, 10 μM and 1 μM
Method in brief: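 Screening ran as a 72-h viability assay in CRBN wild-type and CRBN-null (knockout) HEK293T and MOLM13 cells. Lenalidomide and CC-885 served as controls. MOLM13 CRBN WT and KO cells were tested in biological triplicates, and the assay was repeated in three separate experiments.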

SMILES | number of differentially expressed genes (DEGs) (MOLM13 cells [1]) | activity in CRBN-dependent proliferation screen (MOLM13 cells [2])
CN1CCc2[nH]c(-c3ccnc(NC(=O)[C@@H](CC(F)F)c4ccc(F)cc4)c3)c(Nc3ccccc3)c2C1=O [BAY-204] | 5,020 genes | 
Cc1ccc(NC(=O)NCc2ccc3c(c2)CN(C2CCC(=O)NC2=O)C3=O)cc1Cl (stereo not drawn) [CC-885] |  | nonselective profile
Nc1cccc2c1CN(C1CCC(=O)NC1=O)C2=O (stereo not drawn) [lenalidomide] |  | minimal activity
